# Compound activity deposited in PubChem BioAssay by Johns Hopkins Ion Channel Center.
# The list is not random: actives were taken first. Their share in the collection is about 2.3%.
# TRPC6 inhibitor: inhibitors of mouse TRPC6 channel; Q61143; B-score at 10 µM; AID 2553; HEK293-TRPC6, membrane potential dye, ACh-evoked depolarization; active compounds read low; actives 1.1% (n = 310,000);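 active = B-score under library mean minus 3 SD, initial fluorescence not abnormally high, positive integrated signal ratio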;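 also: B-score derived from integrated fluorescence ratio over the kinetic read; more negative B-score means stronger inhibition of depolarization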
# Target sequence (Q61143 whole entry, looked up): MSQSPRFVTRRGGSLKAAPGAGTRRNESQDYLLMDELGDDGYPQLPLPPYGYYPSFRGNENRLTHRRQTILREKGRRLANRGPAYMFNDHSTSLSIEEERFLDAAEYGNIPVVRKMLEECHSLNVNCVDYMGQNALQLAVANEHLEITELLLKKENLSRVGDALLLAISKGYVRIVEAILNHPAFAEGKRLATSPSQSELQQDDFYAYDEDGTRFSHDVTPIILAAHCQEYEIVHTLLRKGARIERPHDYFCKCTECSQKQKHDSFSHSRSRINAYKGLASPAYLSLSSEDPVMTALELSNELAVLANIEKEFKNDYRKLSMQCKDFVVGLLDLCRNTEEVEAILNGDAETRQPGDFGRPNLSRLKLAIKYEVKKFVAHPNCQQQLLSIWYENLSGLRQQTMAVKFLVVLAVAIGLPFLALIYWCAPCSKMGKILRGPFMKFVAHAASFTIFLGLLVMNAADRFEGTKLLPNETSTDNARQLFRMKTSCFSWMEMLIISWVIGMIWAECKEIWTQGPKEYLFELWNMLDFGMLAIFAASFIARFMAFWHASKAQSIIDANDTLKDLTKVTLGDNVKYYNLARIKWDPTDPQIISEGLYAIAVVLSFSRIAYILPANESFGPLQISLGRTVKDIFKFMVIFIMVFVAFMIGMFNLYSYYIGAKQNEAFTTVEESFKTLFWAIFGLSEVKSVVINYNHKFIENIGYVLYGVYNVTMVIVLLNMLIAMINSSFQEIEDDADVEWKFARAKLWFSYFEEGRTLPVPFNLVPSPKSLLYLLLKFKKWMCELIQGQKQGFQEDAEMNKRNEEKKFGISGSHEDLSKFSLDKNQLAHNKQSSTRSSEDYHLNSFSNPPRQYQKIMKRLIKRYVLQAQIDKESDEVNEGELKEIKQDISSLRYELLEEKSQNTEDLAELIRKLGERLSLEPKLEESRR
# TRPC4 block: inhibitors of mouse TRPC4 channel; Q9QUQ5; B-score at 10 µM; AID 2247; HEK293 TRPC4beta/mu-opioid, DAMGO-evoked Fluo4 calcium flux; active compounds read low; actives 0.39% (n = 300,000);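 active = B-score over 3 SD under the library average, no early fluorescence shift, positive overall ratio signal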
#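 Assay system – HEK293 line stably carrying TRPC4beta and mu-opioid receptor · Doses – single dose · Detection – Fluo4 calcium-dye fluorescence, kinetic read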
# TRPC4 act: TRPC4 (mouse) channel activation; Q9QUQ5; HEK293 TRPC4beta/mu-opioid, Fluo4 calcium fluorescence; active compounds read high; actives 0.49% (n = 310,000); B-score at 10 µM;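 active = B-score above 5 SD of library B-scores, and initial fluorescence ratio not above library mean plus 5 SD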;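 also: positive B-score marks a calcium rise read as TRPC4 activation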
#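 Assay system: HEK293 stable line with TRPC4beta plus mu-opioid receptor; schedule: 45 min room-temperature Fluo4 loading, 110 s read; technique: kinetic Fluo4 calcium fluorescence; evaluation: integrated baseline-normalised fluorescence ratio, converted to per-well B score; controls: buffer (low) and maximal DAMGO (high)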
# TRPC4 PAM: allosteric potentiators of mouse TRPC4 channel; Q9QUQ5; HEK293 TRPC4beta/mu-opioid, DAMGO EC20, Fluo-4 Ca2+ flux; active compounds read high; B-score at 10 µM; actives 0.42% (n = 310,000); AID 2227;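 active = B-score of calcium response area above 5 SD of library B-scores, with initial fluorescence ratio within 5 SD of library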
# TRPC6 act: mouse TRPC6 channel activation | B-score at 10 µM | actives 0.13% (n = 310,000) | HEK293-TRPC6 membrane potential dye fluorescence; active compounds read high | Q61143 | AID 2550;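 active = B-score of the integrated fluorescence ratio above library mean plus 3 SD, and starting fluorescence ratio within library mean plus 5 SD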;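 also: higher score means more depolarization so channel activation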
# TRPC4 spec 2: mouse TRPC4 off-target activity of TRPC6 inhibitors, second screen. inhibition, % at 10 µM. HEK293 TRPC4/MOR, membrane potential dye fluorescence; channel activated by saturating DAMGO dose. shares compounds with TRPC6 inhibitor. actives 42% (n = 920);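 active = compounds whose fluorescence signal differed from control wells by over 3 SD, either direction, in both duplicate plates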
# TRPC4 spec: selectivity of TRPC6 inhibitors: effect on mouse TRPC4; AID 2777; HEK293 TRPC4/mu-opioid, membrane potential fluorescence; actives 61% (n = 920); activity change, negative = inhibition, % at 10 µM; shares compounds with TRPC6 inhibitor;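 active = rise or fall in signal beyond 3 SD of buffer-only wells in both replicate plates, either sign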;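 also: integrated kinetic ratio of fluorescence range over baseline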
# HEK293 MPD ctr 2-1: second counter-screen for TRPC6 inhibitors: parental HEK293 cells. parental HEK293 membrane potential dye fluorescence; maximal acetylcholine challenge after compound addition. shares compounds with TRPC6 inhibitor. actives 31% (n = 920). signal change vs control, % at 10 µM;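 active = membrane potential signal moving either way by over 3 SD of the maximum-effect control, in both duplicate plates, meaning non-specific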
# HEK293 MPD ctr-1: counter-screen for TRPC6 inhibitors: effect in parental HEK293 cells; parental HEK293 membrane potential dye fluorescence; membrane potential signal change, % at 10 µM; actives 60% (n = 920); AID 2780; shares compounds with TRPC6 inhibitor;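 active = membrane potential signal shifting up or down by more than 3 SD of buffer-only wells, on both duplicate plates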
# HEK293 MPD ctr-2: counter-screen for TRPC6 modulators: effect in parental HEK293 cells; membrane potential dye fluorescence; actives 51% (n = 2,400); membrane potential signal change, % at 10 µM; shares compounds with TRPC6 inhibitor;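 active = membrane potential signal moves up or down beyond 5 SD from buffer-only wells, on both duplicate plates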
# HEK293 MPD ctr 2-2: parental HEK293 nonspecific activity of TRPC6 modulators, second screen. shares compounds with TRPC6 inhibitor. membrane potential dye fluorescence; after compound, maximal acetylcholine stimulation. inhibition, % at 10 µM. actives 14% (n = 2,400). AID 488926;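 active = membrane potential signal drops by more than 5 SD from the mean control signal, in both duplicate plates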
# TRPC4 ctr mod: tests whether TRPC6 modulators also affect mouse TRPC4; shares compounds with TRPC6 inhibitor; HEK293 TRPC4/mu-opioid, membrane potential fluorescence; percent change from control (negative = decrease, positive = increase), % at 10 µM; actives 69% (n = 2,400);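 active = membrane potential signal moved up or down beyond 5 SD of buffer control wells, in both duplicate plates, actives on both sides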
# TRPC4 ctr inh 2: second selectivity test of TRPC6 modulators against mouse TRPC4; shares compounds with TRPC6 inhibitor; HEK293 TRPC4/mu-opioid, membrane potential dye fluorescence; stimulated with maximal-effect DAMGO; inhibition, % at 10 µM; actives 55% (n = 2,400); AID 488928;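 active = drop in membrane potential signal beyond 5 SD of the control wells in both duplicate plates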;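 also: TRPC4 counter screen for TRPC6 hits run under conditions tuned for TRPC6 not TRPC4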
# TRPC6 block conf: confirmation of mouse TRPC6 inhibitors; shares compounds with TRPC6 inhibitor; HEK293-TRPC6, membrane potential dye, ACh-evoked depolarization; inhibition, % at 10 µM; actives 43% (n = 3,300);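 active = fluorescence ratio falls more than 5 SD below the full-stimulation control mean, in both duplicate runs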;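 also: integrated fluorescence ratio of peak minus minimum over baseline after agonist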
# TRPC6 act confirm: confirmation of mouse TRPC6 activators | shares compounds with TRPC6 inhibitor | AID 488961 | actives 11% (n = 2,800) | HEK293-TRPC6 membrane potential dye fluorescence, FDSS | activation, % at 10 µM;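 active = ratio signal rise beyond 5 SD above unstimulated control wells' mean, seen in both duplicate runs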
# Numbers stand for hits; – = inactive; · = no result shown; + = active, no number.
SMILES,TRPC6 inhibitor,TRPC4 block,TRPC4 act,TRPC4 PAM,TRPC6 act,HEK293 MPD ctr-2,HEK293 MPD ctr 2-2,TRPC4 ctr mod,TRPC4 ctr inh 2,TRPC6 block conf,TRPC6 act confirm,others
S=C(NCCc1ccccn1)Nc1ccccc1Cl,–,–,–,–,–,·,·,·,·,·,·,
Cc1ccc(OCC(COCc2ccccc2)NC(C)C)cc1 (stereo not drawn),-9.3,-6,–,–,–,·,·,·,·,101%,·,TRPC4 spec 2=42%;TRPC4 spec=38%;HEK293 MPD ctr 2-1=–;HEK293 MPD ctr-1=14%
CC1CCN(CC(C)CNC(=O)c2cc(-c3ccccn3)nc3ccccc23)CC1 (stereo not drawn),-8.6,–,–,–,–,·,·,·,·,–,–,TRPC4 spec 2=70%;TRPC4 spec=–;HEK293 MPD ctr 2-1=208%;HEK293 MPD ctr-1=–
COC(=O)CN1C(=O)[C@H]2[C@@H](/C=C/c3ccccc3)N3C(=O)CN(CCO)C(=O)[C@@]3(Cc3ccccc3)[C@H]2C1=O,–,–,–,–,–,·,·,·,·,·,·,
COc1ccc(Cl)cc1Nc1cc(C)nc2ccccc12,-5.4,–,–,–,–,-76%,–,-12%,70%,56%,–,
CC(C)c1nc(N2CCOCC2)c(C#N)c2c1CCCC2,-5.5,–,–,–,–,–,–,18%,–,–,·,
Cc1ccc(C2C3=C(NCCN=C3c3ccccc3)C(=O)N2c2ccccc2)cc1 (stereo not drawn),-6.6,–,–,–,–,·,·,·,·,75%,–,TRPC4 spec 2=16%;TRPC4 spec=18%;HEK293 MPD ctr 2-1=–;HEK293 MPD ctr-1=1.3%
CCN(CC)S(=O)(=O)c1cc(NC(=O)CSc2nccn2C)ccc1C,–,–,–,–,–,·,·,·,·,·,·,
CCOC(=O)c1c(N=CN(C)C)c2cc([N+](=O)[O-])cnc2n1C,-5.7,–,–,–,–,-146%,–,-23%,44%,54%,–,
CCCCN(CC)CCCNC(=O)c1cc2c(=O)n(CC)c3ccccc3c2s1,–,–,–,–,–,·,·,·,·,·,·,
COCCCNC(=O)c1cc2c(-c3cccc(OC)c3)nn(C)c2s1,–,–,–,–,–,·,·,·,·,·,·,
CCC(C)NC(=S)N1CCN(C(c2ccccc2)c2ccccc2)CC1 (stereo not drawn),–,–,–,–,–,·,·,·,·,·,·,
CCc1ccc(C(C(=O)NCc2ccccc2)N(C(=O)c2csnn2)C2CC2)cc1 (stereo not drawn),–,–,–,–,–,·,·,·,·,·,·,
CCN(CC)CCCNC1=C(Cl)C(=O)c2ccccc2C1=O,-6.2,–,–,–,–,-180%,–,-30%,47%,50%,–,
CCOC(=O)c1ccc2ncc(C(=O)OCC)c(NCCN3CCOCC3)c2c1,–,–,–,–,–,·,·,·,·,·,·,
Cc1cc(Nc2cccc([N+](=O)[O-])c2)c2ccccc2n1,-8.1,–,–,–,–,-164%,–,-34%,52%,46%,–,
Cc1ccc(CS(=O)(=O)CCC(=O)NCc2ccccc2Cl)cc1,–,–,–,–,–,·,·,·,·,·,·,
CCC(CC)C(=O)Nc1nnc(SCC(=O)NC2CCCCC2)s1,–,–,–,–,–,·,·,·,·,·,·,
COc1cc2[nH]c(=O)n3nc(-c4ccccc4)nc3c2cc1OC,–,–,–,–,–,·,·,·,·,·,·,
CCOc1cc(N2CCOCC2)c(OCC)cc1NC(=O)[C@H](C)NC(=O)c1ccco1,–,–,–,–,–,·,·,·,·,·,·,
O=C(CCn1c(=S)oc2ccccc21)NC1CCCCC1,–,–,–,–,–,·,·,·,·,·,·,
Cc1ccc(C(=O)c2cc([N+](=O)[O-])ccc2N2CCOCC2)c(C)c1,-5.4,–,–,–,–,–,–,–,–,–,–,
CC(=O)c1cccc(NC(=O)c2ccc(C(=O)Nc3cccc(C(C)=O)c3)nc2)c1,–,–,–,–,–,·,·,·,·,·,·,
CCn1c(Cc2ccccc2)nnc1SC(C)C(=O)NC1CC1 (stereo not drawn),–,–,–,–,–,·,·,·,·,·,·,
O=C(CCOc1ccccc1)OCC(=O)c1cc2ccccc2o1,-9.3,–,–,–,–,·,·,·,·,–,–,TRPC4 spec 2=–;TRPC4 spec=–;HEK293 MPD ctr 2-1=–;HEK293 MPD ctr-1=–
SMILES,TRPC6 inhibitor,TRPC4 block,TRPC4 act,TRPC4 PAM,TRPC6 act,HEK293 MPD ctr-2,HEK293 MPD ctr 2-2,TRPC4 ctr mod,TRPC4 ctr inh 2,TRPC6 block conf,TRPC6 act confirm,others
Cc1ccc(C)c2c(N)c3c(nc12)CCCCC3 (tested in a mixture with another compound),-5.8,-7,–,–,–,-118%,–,-22%,–,–,–,
CN(C)CCNC(=O)c1c(NC(=O)c2ccccc2)sc2c1CCCC2,-5.6,–,97,–,–,-150%,–,-24%,80%,53%,–,
Cc1c(NC(=O)C2(c3ccc(Cl)cc3)CCCC2)c(=O)n(-c2ccccc2)n1C,-6.6,–,–,–,–,·,·,·,·,–,–,TRPC4 spec 2=–;TRPC4 spec=–;HEK293 MPD ctr 2-1=–;HEK293 MPD ctr-1=–
O=C1CSC(c2cccc(F)c2)N1c1c(F)cccc1F (stereo not drawn),–,–,–,–,–,·,·,·,·,·,·,
CCOC(=O)c1c(CN2CCOCC2)n(-c2ccccc2)c2cc(Br)c(O)c(CN(C)C)c12,–,–,–,–,–,·,·,·,·,·,·,
Cc1ccc(N(C(=O)c2snc(C(N)=O)c2N)C(C(=O)NCC2CCCO2)c2ccc3ncccc3c2)cc1 (stereo not drawn),–,–,–,–,–,·,·,·,·,·,·,
COc1ccc(C2=NN(CN3C(=O)C(=O)c4ccccc43)C(c3cccc([N+](=O)[O-])c3)C2)cc1 (stereo not drawn),–,–,–,–,–,·,·,·,·,·,·,
COc1cc2c3c([nH]c2cc1F)C(=O)NCC3,–,–,–,–,–,·,·,·,·,·,·,
O=C(NCC1OCCCN1S(=O)(=O)c1cc(F)ccc1F)C(=O)NC1CCCCCC1 (stereo not drawn),–,–,–,–,–,·,·,·,·,·,·,
